Where “and” joins values, the source holds several entries; their conditions need not be identical. Identical values can stand only once.
Test system: U2OS
Experiment: Multiplex assay against U2OS
Format: toxicity, cell-based
Details: human
Method in brief: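 Compound was added to live cells that had been stained at seeding with Hoechst33342, BioTracker Green Microtubule Cytoskeleton Dye, MitoTracker Red and Annexin V Alexa Fluor 680, and imaging followed on a CQ1 microscope at 37°C and 5% CO2. CellPathfinder machine-learning gating divided cells into Hoechst high-intensity objects or normal cells, normal cells into healthy, pyknosed or fragmented nuclei, and pyknosed cells into mitotic or apoptotic. Tubulin, mitochondrial-mass and membrane-permeability phenotypes are per cents of healthy-nucleus cells.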

[1] = 12 h, 1 µM, compound concentration 1 uM
[2] = 12 h, 10 µM, compound concentration 10 uM
[3] = 24 h, 1 µM, compound concentration 1 uM
[4] = 24 h, 10 µM, compound concentration 10 uM
[5] = 48 h, 1 µM, compound concentration 1 uM
[6] = 48 h, 10 µM, compound concentration 10 uM

In the case of `CC(C)CC(=O)Nc1cncc(-c2ccc3[nH]nc(-c4nc5c(-c6cccc(F)c6)cncc5[nH]4)c3c2)c1` [LORECIVIVINT], the “Population Apoptotic (%)” value [1] was 45.16% and 22.22%, the “Population Fragmented Nuclei (%)” value [1] was 2.6% and 2.94% and the “Population Healthy Nuclei (%)” value [1] was 88.44% and 83.82%. The “Population Hoechst High Intensity Objects (%)” value [1] was 0%, the “Population Membrane Permeable-Phenotype (%)” value [1] was 5.23% and 5.26% and the “Population Mitotic Cells (%)” value [1] was 54.84% and 77.78%. The “Population Normal (%)” value [1] was 100%, the “Population Pyknosed Nuclei (%)” value [1] was 8.96% and 13.24% and the “Population Tubulin-Different-Phenotype (%)” value [1] was 7.84% and 9.65%. The “Total Cell Count” value [1] was 346 and 136, the “Population Apoptotic (%)” value [2] was 60.48% and 43.06% and the “Population Fragmented Nuclei (%)” value [2] was 3.46% and 6.63%. For the same molecule, the “Population Healthy Nuclei (%)” value [2] was 55.31% and 53.59%, the “Population Hoechst High Intensity Objects (%)” value [2] was 0% and the “Population Membrane Permeable-Phenotype (%)” value [2] was 4.46% and 6.19%. For the same molecule, the “Population Mitochondria Different-Phenotype (%)” value [2] was 0% and 2.06%, the “Population Mitotic Cells (%)” value [2] was 39.52% and 56.94% and the “Population Normal (%)” value [2] was 100%. For the same molecule, the “Population Pyknosed Nuclei (%)” value [2] was 41.23% and 39.78%, the “Population Tubulin-Different-Phenotype (%)” value [2] was 8.04% and 1.03% and the “Total Cell Count” value [2] was 405 and 181. For the same molecule, the “Population Apoptotic (%)” value [3] was 65.71% and 37.04%, the “Population Fragmented Nuclei (%)” value [3] was 3.06% and 4.14% and the “Population Healthy Nuclei (%)” value [3] was 87.22% and 77.24%. For the same molecule, the “Population Hoechst High Intensity Objects (%)” value [3] was 0.28% and 0%, the “Population Membrane Permeable-Phenotype (%)” value [3] was 2.87% and 3.57% and the “Population Mitotic Cells (%)” value [3] was 34.29% and 62.96%. For the same molecule, the “Population Normal (%)” value [3] was 99.72% and 100%, the “Population Pyknosed Nuclei (%)” value [3] was 9.72% and 18.62% and the “Population Tubulin-Different-Phenotype (%)” value [3] was 5.73% and 4.46%. The “Total Cell Count” value [3] was 361 and 145, the “Population Apoptotic (%)” value [4] was 54.77% and 33.33% and the “Population Fragmented Nuclei (%)” value [4] was 3.76% and 6.3%. For the same molecule, the “Population Healthy Nuclei (%)” value [4] was 39.53% and 38.24%, the “Population Hoechst High Intensity Objects (%)” value [4] was 0% and the “Population Membrane Permeable-Phenotype (%)” value [4] was 4.17% and 5.49%. For the same molecule, the “Population Mitochondria Different-Phenotype (%)” value [4] was 0.6% and 2.2%, the “Population Mitotic Cells (%)” value [4] was 45.23% and 66.67% and the “Population Normal (%)” value [4] was 100%. The “Population Pyknosed Nuclei (%)” value [4] was 56.71% and 55.46%, the “Population Tubulin-Different-Phenotype (%)” value [4] was 10.12% and 3.3% and the “Total Cell Count” value [4] was 425 and 238. For the same molecule, the “Population Apoptotic (%)” value [5] was 60.87% and 57%, the “Population Fragmented Nuclei (%)” value [5] was 5.63% and 2.11% and the “Population Healthy Nuclei (%)” value [5] was 42.54% and 27.46%. The “Population Hoechst High Intensity Objects (%)” value [5] was 0%, the “Population Membrane Permeable-Phenotype (%)” value [5] was 3.31% and 7.69% and the “Population Mitochondria Different-Phenotype (%)” value [5] was 0% and 12.82%. For the same molecule, the “Population Mitotic Cells (%)” value [5] was 39.13% and 43%, the “Population Normal (%)” value [5] was 100% and the “Population Pyknosed Nuclei (%)” value [5] was 51.83% and 70.42%. The “Population Tubulin-Different-Phenotype (%)” value [5] was 7.95% and 10.26%, the “Total Cell Count” value [5] was 355 and 142 and the “Population Apoptotic (%)” value [6] was 66.91% and 37.27%. The “Population Fragmented Nuclei (%)” value [6] was 5.11% and 2.77%, the “Population Healthy Nuclei (%)” value [6] was 33.11% and 33.6% and the “Population Hoechst High Intensity Objects (%)” value [6] was 0%. For the same molecule, the “Population Membrane Permeable-Phenotype (%)” value [6] was 5.37% and 9.41%, the “Population Mitochondria Different-Phenotype (%)” value [6] was 1.34% and 1.18% and the “Population Mitotic Cells (%)” value [6] was 33.09% and 62.73%. The “Population Normal (%)” value [6] was 100%, the “Population Pyknosed Nuclei (%)” value [6] was 61.78% and 63.64% and the “Total Cell Count” value [6] was 450 and 253.

With `CCNC1(C(N)=O)CCN(c2ncnc3c2nc(-c2ccccc2Cl)n3-c2ccc(Cl)cc2)CC1` [OTENABANT] the “Population Apoptotic (%)” value [1] was 77% and 85%, the “Population Fragmented Nuclei (%)” value [1] was 30% and 17% and the “Population Healthy Nuclei (%)” value [1] was 60% and 74%. The “Population Hoechst High Intensity Objects (%)” value [1] was 3% and 2%, the “Population Membrane Permeable-Phenotype (%)” value [1] was 13% and 11% and the “Population Mitotic Cells (%)” value [1] was 22% and 14%. The “Population Normal (%)” value [1] was 96% and 97%, the “Population Pyknosed Nuclei (%)” value [1] was 9% and 7% and the “Population Tubulin-Different-Phenotype (%)” value [1] was 4% and 10%. For the same molecule, the “Total Cell Count” value [1] was 254 and 93, the “Population Apoptotic (%)” value [2] was 58% and 70% and the “Population Fragmented Nuclei (%)” value [2] was 31% and 21%. For the same molecule, the “Population Healthy Nuclei (%)” value [2] was 48% and 60%, the “Population Hoechst High Intensity Objects (%)” value [2] was 6% and 0% and the “Population Membrane Permeable-Phenotype (%)” value [2] was 81% and 65%. The “Population Mitochondria Different-Phenotype (%)” value [2] was 63% and 73%, the “Population Mitotic Cells (%)” value [2] was 41% and 30% and the “Population Normal (%)” value [2] was 93% and 99%. For the same molecule, the “Population Pyknosed Nuclei (%)” value [2] was 19% and 18%, the “Population Tubulin-Different-Phenotype (%)” value [2] was 89% and 76% and the “Total Cell Count” value [2] was 211 and 112. For the same molecule, the “Population Apoptotic (%)” value [3] was 79% and 80%, the “Population Fragmented Nuclei (%)” value [3] was 26% and 24% and the “Population Healthy Nuclei (%)” value [3] was 61% and 62%. For the same molecule, the “Population Hoechst High Intensity Objects (%)” value [3] was 3% and 4%, the “Population Membrane Permeable-Phenotype (%)” value [3] was 11% and 15% and the “Population Mitochondria Different-Phenotype (%)” value [3] was 5% and 15%. The “Population Mitotic Cells (%)” value [3] was 20%, the “Population Normal (%)” value [3] was 96% and 95% and the “Population Pyknosed Nuclei (%)” value [3] was 11% and 13%. For the same molecule, the “Population Tubulin-Different-Phenotype (%)” value [3] was 7% and 5%, the “Total Cell Count” value [3] was 308 and 120 and the “Population Apoptotic (%)” value [4] was 69% and 80%. For the same molecule, the “Population Fragmented Nuclei (%)” value [4] was 29% and 28%, the “Population Healthy Nuclei (%)” value [4] was 49% and 53% and the “Population Hoechst High Intensity Objects (%)” value [4] was 3%. The “Population Membrane Permeable-Phenotype (%)” value [4] was 55% and 47%, the “Population Mitochondria Different-Phenotype (%)” value [4] was 75% and 72% and the “Population Mitotic Cells (%)” value [4] was 30% and 20%. For the same molecule, the “Population Normal (%)” value [4] was 96%, the “Population Pyknosed Nuclei (%)” value [4] was 20% and 18% and the “Population Tubulin-Different-Phenotype (%)” value [4] was 78% and 62%. The “Total Cell Count” value [4] was 218 and 137, the “Population Apoptotic (%)” value [5] was 86% and 52% and the “Population Fragmented Nuclei (%)” value [5] was 24% and 16%. For the same molecule, the “Population Healthy Nuclei (%)” value [5] was 64% and 69%, the “Population Hoechst High Intensity Objects (%)” value [5] was 1% and 4% and the “Population Membrane Permeable-Phenotype (%)” value [5] was 7% and 13%. The “Population Mitochondria Different-Phenotype (%)” value [5] was 4% and 10%, the “Population Normal (%)” value [5] was 98% and 95% and the “Population Pyknosed Nuclei (%)” value [5] was 10% and 14%. The “Population Tubulin-Different-Phenotype (%)” value [5] was 3% and 9%, the “Population Apoptotic (%)” value [6] was 86% and 80% and the “Population Fragmented Nuclei (%)” value [6] was 32% and 29%. The “Population Healthy Nuclei (%)” value [6] was 43% and 45%, the “Population Hoechst High Intensity Objects (%)” value [6] was 7% and 10% and the “Population Membrane Permeable-Phenotype (%)” value [6] was 49% and 43%. For the same molecule, the “Population Mitochondria Different-Phenotype (%)” value [6] was 55% and 66%, the “Population Mitotic Cells (%)” value [6] was 13% and 20% and the “Population Normal (%)” value [6] was 92% and 89%. For the same molecule, the “Population Pyknosed Nuclei (%)” value [6] was 23% and 24%, the “Population Tubulin-Different-Phenotype (%)” value [6] was 51% and 49% and the “Total Cell Count” value [6] was 269 and 138.

Source: ChEMBL document CHEMBL5724801, “EUbOPEN Chemogenomics Library - Multiplex” (2024)
